Measured values reported in ChEMBL document CHEMBL1143238, “Oxazaborolidine derivatives inducing autoinducer-2 signal transduction in Vibrio harveyi” (2008).
Converted amounts (≈) assume the structure as drawn. The source made the active and inactive calls. The rule behind the calls is not given here.

Experiments:
Vibrio harveyi [1] = test: Antibacterial activity against Vibrio harveyi MM77 mutant after 18 hrs; assay type: functional
Procedure, shortened: (§1)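 Strains were grown aerobically at 30 °C with shaking in AB medium. Growth was read as OD595 after 18 h incubation. Each experiment was run in triplicate and repeated three times.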

Vibrio harveyi [2] = test: Antibacterial activity against Vibrio harveyi BB886 mutant after 18 hrs; assay type: functional; procedure, shortened: as §1
Vibrio harveyi [3] = test: Antibacterial activity against Vibrio harveyi BB170 mutant after 18 hrs; assay type: functional; procedure, shortened: as §1
Vibrio harveyi [4] = test: Induction of bioluminescence in Vibrio harveyi BB170 mutant (sensor 1-, sensor 2+) at 600 uM; assay type: functional, organism-based
Procedure, shortened: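 Strain was grown in AB medium at 30 °C with shaking to 1.5–2.5 · 10^9 CFU/ml (15–16 h), then diluted 1:5000 or 1:10,000 into fresh AB medium containing compound. Incubation was at 30 °C for about 7 h with luminescence monitoring. Light was normalized to CFU or OD595. Fold induction over endogenous luminescence was taken at the minimum-luminescence point (3–4 h). Negative control was fresh AB medium; positive control was 10% v/v BB152 spent medium.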

Compound	MIC (Vibrio harveyi [1])	MIC (Vibrio harveyi [2])	MIC (Vibrio harveyi [3])	Activity (Vibrio harveyi [4])
C[C@H]1NB(c2ccccc2)O[C@@H]1c1ccccc1	10 mM (≈ 2370 µg/mL)	10 mM (≈ 2370 µg/mL)	10 mM (≈ 2370 µg/mL)	–
CCCCB1O[C@H](c2ccccc2)[C@H](C)N1C	10 mM (≈ 2310 µg/mL)	10 mM (≈ 2310 µg/mL)	–	–
CC1(C)COB(c2ccccc2)N1	10 mM (≈ 1750 µg/mL)	5 mM (≈ 875 µg/mL)	–	–
C[C@H]1[C@@H](c2ccccc2)OB(c2ccccc2)N1C	–	–	–	Active
